According to ChEMBL document CHEMBL3046615, “Isolation of nematicidal compounds from Tagetes patula L. yellow flowers: structure-activity relationship studies against cyst nematode Heterodera zeae infective stage larvae” (2011):
Calls of active or inactive are those of the source. The rule behind the calls is not given here.

How the values were obtained:
Heterodera zeae [1] = assay: Nematicidal activity against Heterodera zeae infective stage larvae assessed as nematode mortality at 0.25% under light conditions measured 5 to 60 min post dose by stereoscopic microscopy; format: functional, organism-based
Method in brief: (§1)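 H. zeae freshly hatched second-stage juveniles, 100 per plate, three replicates, at 28 ± 2 °C under light or in a dark box. Dilutions are % of a stock: 30 mg/mL for extracts/fractions, 1 mg/mL for pure compounds. Methanol-, DMSO- or water-soluble samples were tested in glass cavity blocks. Petroleum ether-soluble samples were air-dried in the block and covered with agar pieces bearing cultured larvae. Mortality was followed over 5–60 min; each value is the mean of three experiments.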

Heterodera zeae [2] = assay: Nematicidal activity against Heterodera zeae infective stage larvae assessed as nematode mortality at 1% under light conditions measured 5 to 60 min post dose by stereoscopic microscopy; format: functional, organism-based; method in brief: as §1
Heterodera zeae [3] = assay: Nematicidal activity against Heterodera zeae infective stage larvae assessed as nematode mortality at 0.125% under light conditions measured 48 hr post dose by stereoscopic microscopy; format: functional
Method in brief: (§2)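 Freshly hatched H. zeae second-stage juveniles, 100 per Petri plate, three replicates. Samples in MeOH, DMSO or water were tested in glass cavity blocks; petroleum ether samples were dried onto the block and larvae transferred on agar pieces. Percentages are dilutions of 30 mg/mL stocks (extracts/fractions) or 1 mg/mL stocks (pure compounds). Incubated at 28 ± 2 °C in light or dark box; mortality averaged over three replicates.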

Heterodera zeae [4] = assay: Nematicidal activity against Heterodera zeae infective stage larvae assessed as nematode mortality at 0.125% under light conditions measured 5 to 60 min post dose by stereoscopic microscopy; format: functional, organism-based; method in brief: as §1
Heterodera zeae [5] = assay: Nematicidal activity against Heterodera zeae infective stage larvae assessed as nematode mortality at 5% under dark conditions measured 5 to 60 min post dose by stereoscopic microscopy; format: functional, organism-based; method in brief: as §1
Heterodera zeae [6] = assay: Nematicidal activity against Heterodera zeae infective stage larvae assessed as nematode mortality at 1% under dark conditions measured 5 to 60 min post dose by stereoscopic microscopy; format: functional, organism-based; method in brief: as §1
Heterodera zeae [7] = assay: Nematicidal activity against Heterodera zeae infective stage larvae assessed as nematode mortality at 0.5% under light conditions measured 5 to 60 min post dose by stereoscopic microscopy; format: functional, organism-based; method in brief: as §1
Heterodera zeae [8] = assay: Nematicidal activity against Heterodera zeae infective stage larvae assessed as nematode mortality at 0.25% under dark conditions measured 5 to 60 min post dose by stereoscopic microscopy; format: functional, organism-based; method in brief: as §1
Heterodera zeae [9] = assay: Nematicidal activity against Heterodera zeae infective stage larvae assessed as nematode mortality at 0.25% under light conditions measured 24 hr post dose by stereoscopic microscopy; format: functional; method in brief: as §2
Heterodera zeae [10] = assay: Nematicidal activity against Heterodera zeae infective stage larvae assessed as nematode mortality at 0.125% under dark conditions measured 24 hr post dose by stereoscopic microscopy; format: functional; method in brief: as §2
Heterodera zeae [11] = assay: Nematicidal activity against Heterodera zeae infective stage larvae assessed as nematode mortality at 0.25% under dark conditions measured 48 hr post dose by stereoscopic microscopy; format: functional; method in brief: as §2
Heterodera zeae [12] = assay: Nematicidal activity against Heterodera zeae infective stage larvae assessed as nematode mortality at 0.5% under dark conditions measured 5 to 60 min post dose by stereoscopic microscopy; format: functional, organism-based; method in brief: as §1
Heterodera zeae [13] = assay: Nematicidal activity against Heterodera zeae infective stage larvae assessed as nematode mortality at 5% under light conditions measured 5 to 60 min post dose by stereoscopic microscopy; format: functional, organism-based; method in brief: as §1
Heterodera zeae [14] = assay: Nematicidal activity against Heterodera zeae infective stage larvae assessed as nematode mortality at 0.25% under dark conditions measured 24 hr post dose by stereoscopic microscopy; format: functional; method in brief: as §2
Heterodera zeae [15] = assay: Nematicidal activity against Heterodera zeae infective stage larvae assessed as nematode mortality at 2% under dark conditions measured 5 to 60 min post dose by stereoscopic microscopy; format: functional, organism-based; method in brief: as §1
Heterodera zeae [16] = assay: Nematicidal activity against Heterodera zeae infective stage larvae assessed as nematode mortality at 0.125% under light conditions measured 24 hr post dose by stereoscopic microscopy; format: functional; method in brief: as §2
Heterodera zeae [17] = assay: Nematicidal activity against Heterodera zeae infective stage larvae assessed as nematode mortality at 0.5% under dark conditions measured 24 hr post dose by stereoscopic microscopy; format: functional; method in brief: as §2
Heterodera zeae [18] = assay: Nematicidal activity against Heterodera zeae infective stage larvae assessed as nematode mortality at 1% under dark conditions measured 24 hr post dose by stereoscopic microscopy; format: functional; method in brief: as §2
Heterodera zeae [19] = assay: Nematicidal activity against Heterodera zeae infective stage larvae assessed as nematode mortality at 0.125% under dark conditions measured 5 to 60 min post dose by stereoscopic microscopy; format: functional, organism-based; method in brief: as §1
Heterodera zeae [20] = assay: Nematicidal activity against Heterodera zeae infective stage larvae assessed as nematode mortality at 0.25% under light conditions measured 48 hr post dose by stereoscopic microscopy; format: functional; method in brief: as §2
Heterodera zeae [21] = assay: Nematicidal activity against Heterodera zeae infective stage larvae assessed as nematode mortality at 1% under light conditions measured 24 hr post dose by stereoscopic microscopy; format: functional; method in brief: as §2
Heterodera zeae [22] = assay: Nematicidal activity against Heterodera zeae infective stage larvae assessed as nematode mortality at 2% under light conditions measured 5 to 60 min post dose by stereoscopic microscopy; format: functional, organism-based; method in brief: as §1
Heterodera zeae [23] = assay: Nematicidal activity against Heterodera zeae infective stage larvae assessed as nematode mortality at 0.5% under light conditions measured 24 hr post dose by stereoscopic microscopy; format: functional; method in brief: as §2
Heterodera zeae [24] = assay: Nematicidal activity against Heterodera zeae infective stage larvae assessed as nematode mortality at 0.5% under dark conditions measured 48 hr post dose by stereoscopic microscopy; format: functional; method in brief: as §2
Heterodera zeae [25] = assay: Nematicidal activity against Heterodera zeae infective stage larvae assessed as nematode mortality at 0.125% under dark conditions measured 48 hr post dose by stereoscopic microscopy; format: functional; method in brief: as §2
Heterodera zeae [26] = assay: Nematicidal activity against Heterodera zeae infective stage larvae assessed as nematode mortality at 1% under dark conditions measured 48 hr post dose by stereoscopic microscopy; format: functional; method in brief: as §2
Heterodera zeae [27] = assay: Nematicidal activity against Heterodera zeae infective stage larvae assessed as nematode mortality at 0.5% under light conditions measured 48 hr post dose by stereoscopic microscopy; format: functional; method in brief: as §2
Heterodera zeae [28] = assay: Nematicidal activity against Heterodera zeae infective stage larvae assessed as nematode mortality at 0.125% under dark conditions measured 72 hr post dose by stereoscopic microscopy; format: functional; method in brief: as §2
Heterodera zeae [29] = assay: Nematicidal activity against Heterodera zeae infective stage larvae assessed as nematode mortality at 0.25% under dark conditions measured 72 hr post dose by stereoscopic microscopy; format: functional; method in brief: as §2
Heterodera zeae [30] = assay: Nematicidal activity against Heterodera zeae infective stage larvae assessed as nematode mortality at 1% under light conditions measured 48 hr post dose by stereoscopic microscopy; format: functional; method in brief: as §2

## COc1cc(C(=O)O)cc(OC)c1OC [3,4,5-TRIMETHOXYBENZOIC ACID]
Heterodera zeae [1]
  Activity: inactive
Heterodera zeae [2]
  Activity: inactive
Heterodera zeae [3]
  mortality: 100%
Heterodera zeae [4]
  Activity: inactive
Heterodera zeae [5]
  Activity: inactive
Heterodera zeae [6]
  Activity: inactive
Heterodera zeae [7]
  Activity: inactive
Heterodera zeae [8]
  Activity: inactive
Heterodera zeae [9]
  mortality: 90%
Heterodera zeae [10]
  mortality: 80%
Heterodera zeae [11]
  mortality: 100%
Heterodera zeae [12]
  Activity: inactive
Heterodera zeae [13]
  Activity: inactive
Heterodera zeae [14]
  mortality: 90%
Heterodera zeae [15]
  Activity: inactive
Heterodera zeae [16]
  mortality: 90%
Heterodera zeae [17]
  mortality: 90%
Heterodera zeae [18]
  mortality: 100%
Heterodera zeae [19]
  Activity: inactive
Heterodera zeae [20]
  mortality: 100%
Heterodera zeae [21]
  mortality: 100%
Heterodera zeae [22]
  Activity: inactive
Heterodera zeae [23]
  mortality: 100%
Heterodera zeae [24]
  mortality: 100%
Heterodera zeae [25]
  mortality: 100%

## c1csc(-c2ccc(-c3cccs3)s2)c1 [ALPHA-TERTHIENYL]
Heterodera zeae [1]
  Activity: inactive
Heterodera zeae [2]
  Activity: inactive
Heterodera zeae [4]
  Activity: inactive
Heterodera zeae [5]
  Activity: inactive
Heterodera zeae [6]
  Activity: inactive
Heterodera zeae [7]
  Activity: inactive
Heterodera zeae [8]
  Activity: inactive
Heterodera zeae [9]
  mortality: 100%
Heterodera zeae [10]
  mortality: 100%
Heterodera zeae [12]
  Activity: inactive
Heterodera zeae [13]
  Activity: inactive
Heterodera zeae [14]
  mortality: 100%
Heterodera zeae [15]
  Activity: inactive
Heterodera zeae [16]
  mortality: 100%
Heterodera zeae [17]
  mortality: 100%
Heterodera zeae [18]
  mortality: 100%
Heterodera zeae [19]
  Activity: inactive
Heterodera zeae [21]
  mortality: 100%
Heterodera zeae [22]
  Activity: inactive
Heterodera zeae [23]
  mortality: 100%

## O=C(O)c1cc(O)c(O)c(O)c1 [GALLIC ACID]
Heterodera zeae [1]
  Activity: inactive
Heterodera zeae [2]
  Activity: inactive
Heterodera zeae [4]
  Activity: inactive
Heterodera zeae [5]
  Activity: inactive
Heterodera zeae [6]
  Activity: inactive
Heterodera zeae [7]
  Activity: inactive
Heterodera zeae [8]
  Activity: inactive
Heterodera zeae [9]
  mortality: 100%
Heterodera zeae [10]
  mortality: 100%
Heterodera zeae [12]
  Activity: inactive
Heterodera zeae [13]
  Activity: inactive
Heterodera zeae [14]
  mortality: 100%
Heterodera zeae [15]
  Activity: inactive
Heterodera zeae [16]
  mortality: 100%
Heterodera zeae [17]
  mortality: 100%
Heterodera zeae [18]
  mortality: 100%
Heterodera zeae [19]
  Activity: inactive
Heterodera zeae [21]
  mortality: 100%
Heterodera zeae [22]
  Activity: inactive
Heterodera zeae [23]
  mortality: 100%

## CCCCC/C=C\C/C=C\CCCCCCCC(=O)O [LINOLEIC ACID]
Heterodera zeae [1]
  Activity: inactive
Heterodera zeae [2]
  Activity: inactive
Heterodera zeae [4]
  Activity: inactive
Heterodera zeae [5]
  Activity: inactive
Heterodera zeae [6]
  Activity: inactive
Heterodera zeae [7]
  Activity: inactive
Heterodera zeae [8]
  Activity: inactive
Heterodera zeae [9]
  mortality: 100%
Heterodera zeae [10]
  mortality: 100%
Heterodera zeae [12]
  Activity: inactive
Heterodera zeae [13]
  Activity: inactive
Heterodera zeae [14]
  mortality: 100%
Heterodera zeae [15]
  Activity: inactive
Heterodera zeae [16]
  mortality: 100%
Heterodera zeae [17]
  mortality: 100%
Heterodera zeae [18]
  mortality: 100%
Heterodera zeae [19]
  Activity: inactive
Heterodera zeae [21]
  mortality: 100%
Heterodera zeae [22]
  Activity: inactive
Heterodera zeae [23]
  mortality: 100%

## COC(=O)c1ccc(O)c(O)c1 [METHYL PROTOCATECHUATE]
Heterodera zeae [1]
  Activity: inactive
Heterodera zeae [2]
  Activity: inactive
Heterodera zeae [3]
  mortality: 100%
Heterodera zeae [4]
  Activity: inactive
Heterodera zeae [5]
  Activity: inactive
Heterodera zeae [6]
  Activity: inactive
Heterodera zeae [7]
  Activity: inactive
Heterodera zeae [8]
  Activity: inactive
Heterodera zeae [9]
  mortality: 50%
Heterodera zeae [10]
  mortality: 10%
Heterodera zeae [11]
  mortality: 100%
Heterodera zeae [12]
  Activity: inactive
Heterodera zeae [13]
  Activity: inactive
Heterodera zeae [14]
  mortality: 10%
Heterodera zeae [15]
  Activity: inactive
Heterodera zeae [16]
  mortality: 50%
Heterodera zeae [17]
  mortality: 20%
Heterodera zeae [18]
  mortality: 60%
Heterodera zeae [19]
  Activity: inactive
Heterodera zeae [20]
  mortality: 100%
Heterodera zeae [21]
  mortality: 100%
Heterodera zeae [22]
  Activity: inactive
Heterodera zeae [23]
  mortality: 70%
Heterodera zeae [26]
  mortality: 100%
Heterodera zeae [24]
  mortality: 100%
Heterodera zeae [27]
  mortality: 100%
Heterodera zeae [25]
  mortality: 100%

## O=C(O)c1ccc(O)c(O)c1 [PROTOCATECHUIC ACID]
Heterodera zeae [1]
  Activity: inactive
Heterodera zeae [2]
  Activity: inactive
Heterodera zeae [3]
  mortality: 100%
Heterodera zeae [4]
  Activity: inactive
Heterodera zeae [5]
  Activity: inactive
Heterodera zeae [6]
  Activity: inactive
Heterodera zeae [7]
  Activity: inactive
Heterodera zeae [8]
  Activity: inactive
Heterodera zeae [9]
  mortality: 50%
Heterodera zeae [10]
  mortality: 10%
Heterodera zeae [11]
  mortality: 100%
Heterodera zeae [12]
  Activity: inactive
Heterodera zeae [13]
  Activity: inactive
Heterodera zeae [14]
  mortality: 10%
Heterodera zeae [15]
  Activity: inactive
Heterodera zeae [16]
  mortality: 50%
Heterodera zeae [17]
  mortality: 40%
Heterodera zeae [18]
  mortality: 40%
Heterodera zeae [19]
  Activity: inactive
Heterodera zeae [20]
  mortality: 100%
Heterodera zeae [21]
  mortality: 100%
Heterodera zeae [22]
  Activity: inactive
Heterodera zeae [23]
  mortality: 50%
Heterodera zeae [26]
  mortality: 100%
Heterodera zeae [24]
  mortality: 100%
Heterodera zeae [27]
  mortality: 100%
Heterodera zeae [25]
  mortality: 100%

## C[C@@H]1O[C@@H](OC[C@H]2O[C@@H](Oc3c(-c4ccc(O)c(O)c4)oc4cc(O)cc(O)c4c3=O)[C@H](O)[C@@H](O)[C@@H]2O)[C@H](O)[C@H](O)[C@H]1O [RUTIN]
Heterodera zeae [1]
  Activity: inactive
Heterodera zeae [2]
  Activity: inactive
Heterodera zeae [3]
  mortality: 100%
Heterodera zeae [28]
  mortality: 70%
Heterodera zeae [4]
  Activity: inactive
Heterodera zeae [5]
  Activity: inactive
Heterodera zeae [6]
  Activity: inactive
Heterodera zeae [7]
  Activity: inactive
Heterodera zeae [8]
  Activity: inactive
Heterodera zeae [9]
  mortality: 0%
Heterodera zeae [10]
  mortality: 0%
Heterodera zeae [11]
  mortality: 70%
Heterodera zeae [12]
  Activity: inactive
Heterodera zeae [13]
  Activity: inactive
Heterodera zeae [29]
  mortality: 70%
Heterodera zeae [14]
  mortality: 0%
Heterodera zeae [30]
  mortality: 100%
Heterodera zeae [15]
  Activity: inactive
Heterodera zeae [16]
  mortality: 0%
Heterodera zeae [17]
  mortality: 100%
Heterodera zeae [18]
  mortality: 100%
Heterodera zeae [19]
  Activity: inactive
Heterodera zeae [20]
  mortality: 100%
Heterodera zeae [21]
  mortality: 100%
Heterodera zeae [22]
  Activity: inactive
Heterodera zeae [23]
  mortality: 100%
Heterodera zeae [27]
  mortality: 100%
Heterodera zeae [25]
  mortality: 70%
